Laboratory results: ChEMBL document CHEMBL2375238, “Synthesis and biological evaluation of oleanolic acid derivatives as PTP1B inhibitors” (Eur J Med Chem, 2013)

Legend:
[1] = molecular target: T1, Tyrosine-protein phosphatase non-receptor type 1 (Homo sapiens, UniProt P18031); test: Inhibition of PTP1B (unknown origin) expressed in Escherichia coli expression system using p-nitrophenyl phosphate as substrate assessed as release of p-nitrophenol incubated for 10 mins prior to substrate addition measured after 30 mins
T1 sequence (P18031 whole entry): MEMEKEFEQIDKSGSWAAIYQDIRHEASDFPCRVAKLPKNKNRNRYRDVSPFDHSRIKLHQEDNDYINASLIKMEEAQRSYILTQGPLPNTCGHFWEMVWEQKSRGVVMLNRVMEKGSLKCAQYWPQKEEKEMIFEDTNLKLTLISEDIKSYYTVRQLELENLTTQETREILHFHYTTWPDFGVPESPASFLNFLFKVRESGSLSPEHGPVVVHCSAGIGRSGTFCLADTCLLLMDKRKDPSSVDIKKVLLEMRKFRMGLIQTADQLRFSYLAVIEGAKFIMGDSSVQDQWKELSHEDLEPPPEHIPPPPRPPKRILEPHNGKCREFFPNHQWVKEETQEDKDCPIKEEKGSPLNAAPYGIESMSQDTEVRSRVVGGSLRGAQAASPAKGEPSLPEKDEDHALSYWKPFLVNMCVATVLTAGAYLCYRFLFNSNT
In short: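 Native PTP1B purified from E. coli, diluted in 25 mM HEPES, 50 mM NaCl, 2.5 mM EDTA, 0.1% BSA, pH 7.2; inhibitors in DMSO. Enzyme and inhibitor preincubated at 37 °C in 50 mM HEPES, 2.5 mM EDTA, pH 7.0. pNPP then added; stopped after 30 min with 2 M Na2CO3; A405 read. Inhibition from OD against blank and no-inhibitor controls; means of three experiments.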

[2] = molecular target: T2, Tyrosine-protein phosphatase non-receptor type 1 (Homo sapiens) (UniProt P18031); test: Inhibition of PTP1B (unknown origin) expressed in Escherichia coli expression system using p-nitrophenyl phosphate as substrate assessed as release of p-nitrophenol at 10 ug/mL incubated for 10 mins prior to substrate addition measured after 30 mins relative to control
T2 sequence (whole entry): T1 sequence (P18031 whole entry)
In short: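 Native PTP1B was expressed in E. coli, purified, and diluted in 25 mM HEPES, 50 mM NaCl, 2.5 mM EDTA, 0.1% BSA, pH 7.2. Compounds were dissolved in DMSO and preincubated with enzyme in buffer A (50 mM HEPES, 2.5 mM EDTA, pH 7.0) for 10 min at 37 °C. pNPP was then added for 30 min at 37 °C.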

[3] = molecular target: Tyrosine-protein phosphatase non-receptor type 1 (Homo sapiens) (UniProt P18031); details: 100 ug/mL
3T3-L1 = test: Insulin sensitizing activity in mouse 3T3L1 cells assessed as increase in glucose uptake at 10 ug/mL after 50 hrs […] relative to control; type: functional
In short: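 3T3-L1 cells were grown in high-glucose DMEM with 10% FBS and, at 90% confluence, differentiated with insulin, dexamethasone and IBMX. After 4 days they were replated, grown 2 days, then made insulin-resistant with low insulin and high dexamethasone for 4 days. Compounds were given in high-glucose medium for 50 h. Supernatant glucose was measured by kit at OD 490 nm, against normal and insulin-resistant controls, in duplicate or triplicate.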

Row | Compound | IC50 [1] | Imax [2] | Imax [3] | Activity (3T3-L1)
1 | COC(=O)CCCCCNC(=O)[C@]12CCC(C)(C)C[C@H]1C1=CC[C@@H]3[C@@]4(C)CC[C@H](O[C@H]5O[C@H](C(=O)O)[C@@H](O)[C@H](O)[C@@H]5O)C(C)(C)[C@@H]4CC[C@@]3(C)[C@]1(C)CC2 | 1.91 µM | 98.6% | – | –
2 | CC1(C)CC[C@@]23CC[C@]4(C)[C@@](OC2=O)([C@@H]3C1)[C@@H](O)C[C@@H]1[C@@]2(C)CC[C@H](O[C@H]3O[C@H](C(=O)O)[C@@H](O)[C@H](O)[C@@H]3O)C(C)(C)[C@@H]2CC[C@]14C | – | 3.72% | – | –
3 | COC(=O)CCCCCNC(=O)[C@]12CCC(C)(C)C[C@H]1C1=CC[C@@H]3[C@@]4(C)CC[C@H](O[C@@H]5O[C@@H](C)[C@@H](O)[C@@H](O)[C@@H]5O)C(C)(C)[C@@H]4CC[C@@]3(C)[C@]1(C)CC2 | – | 1.91% | – | –
4 | CC1(C)CC[C@@]23CC[C@]4(C)[C@@](OC2=O)([C@@H]3C1)[C@@H](O)C[C@@H]1[C@@]2(C)CC[C@H](O[C@@H]3O[C@H](C(=O)O)[C@@H](O)[C@H](O)[C@H]3O)C(C)(C)[C@@H]2CC[C@]14C | – | 16.1% | – | –
5 | SODIUM ORTHOVANAD | – | – | 100% | –
6 | COC(=O)CCCCCNC(=O)[C@]12CCC(C)(C)C[C@H]1C1=CC[C@@H]3[C@@]4(C)CC[C@H](O[C@@]5(C(=O)OC)C[C@H](O)[C@@H](NC(C)=O)[C@H]([C@H](O)[C@H](O)CO)O5)C(C)(C)[C@@H]4CC[C@@]3(C)[C@]1(C)CC2 | – | 8.34% | – | -7.74%
7 | CC1(C)CC[C@@]23CC[C@]4(C)[C@@](OC2=O)([C@@H]3C1)[C@@H](O)C[C@@H]1[C@@]2(C)CC[C@H](O[C@@H]3O[C@H](CO)[C@@H](O[C@@H]5O[C@H](CO)[C@H](O)[C@H](O)[C@H]5O)[C@H](O)[C@H]3O)C(C)(C)[C@@H]2CC[C@]14C | – | 2.55% | – | –
8 | CC1(C)CC[C@]2(C(=O)NCCCCCC(=O)O)CC[C@]3(C)C(=CC[C@@H]4[C@@]5(C)CC[C@H](O[C@H]6O[C@H](CO)[C@@H](O)[C@H](O)[C@@H]6O)C(C)(C)[C@@H]5CC[C@]43C)[C@@H]2C1 | – | 57% | – | 57.55%
9 | C[C@@H]1O[C@@H](O[C@H]2CC[C@]3(C)[C@H]4CC=C5[C@@H]6CC(C)(C)CC[C@]6(C(=O)NCCCCCC(=O)O)CC[C@@]5(C)[C@]4(C)CC[C@H]3C2(C)C)[C@@H](O)[C@H](O)[C@@H]1O | – | 63.2% | – | 59.58%
10 | CC1(C)CC[C@]2(C(=O)NCCCCCC(=O)O)CC[C@]3(C)C(=CC[C@@H]4[C@@]5(C)CC[C@H](O[C@H]6O[C@H](C(=O)O)[C@@H](O)[C@H](O)[C@@H]6O)C(C)(C)[C@@H]5CC[C@]43C)[C@@H]2C1 | 16.1 µM | 64.8% | – | 3.91%
11 | CC1(C)CC[C@]2(C(=O)NCCCCCC(=O)O)CC[C@]3(C)C(=CC[C@@H]4[C@@]5(C)CC[C@H](O[C@@H]6O[C@H](CO)[C@@H](O[C@@H]7O[C@H](CO)[C@H](O)[C@H](O)[C@H]7O)[C@H](O)[C@H]6O)C(C)(C)[C@@H]5CC[C@]43C)[C@@H]2C1 | 9.21 µM | 83.7% | – | 39.13%
12 | COC(=O)CCCCCNC(=O)[C@]12CCC(C)(C)C[C@H]1C1=CC[C@@H]3[C@@]4(C)CC[C@H](O[C@]5(C(=O)OC)C[C@H](O)[C@@H](NC(C)=O)[C@H]([C@H](O)[C@H](O)CO)O5)C(C)(C)[C@@H]4CC[C@@]3(C)[C@]1(C)CC2 | – | 56% | – | 9.54%
13 | CC1(C)CC[C@]2(C(=O)NCCCCCC(=O)O)CC[C@]3(C)C(=CC[C@@H]4[C@@]5(C)CC[C@H](O[C@@H]6O[C@H](CO)[C@@H](O)[C@H](O)[C@H]6O)C(C)(C)[C@@H]5CC[C@]43C)[C@@H]2C1 | – | 57.6% | – | 6.11%
14 | CC1(C)CC[C@@]23CC[C@]4(C)[C@@](OC2=O)([C@@H]3C1)[C@@H](O)C[C@@H]1[C@@]2(C)CC[C@H](O[C@@H]3O[C@H](CO)[C@@H](O)[C@H](O)[C@H]3O)C(C)(C)[C@@H]2CC[C@]14C | – | 6% | – | –
15 | COC(=O)CCCCCNC(=O)[C@]12CCC(C)(C)C[C@H]1C1=CC[C@@H]3[C@@]4(C)CC[C@H](O[C@@H]5O[C@H](CO)[C@@H](O)[C@H](O)[C@H]5O)C(C)(C)[C@@H]4CC[C@@]3(C)[C@]1(C)CC2 | – | 5.82% | – | –
16 | CC1(C)CC[C@]2(C(=O)NCCCCCC(=O)O)CC[C@]3(C)C(=CC[C@@H]4[C@@]5(C)CC[C@H](O[C@@H]6O[C@H](C(=O)O)[C@@H](O)[C@H](O)[C@H]6O)C(C)(C)[C@@H]5CC[C@]43C)[C@@H]2C1 | 0.56 µM | 72% | – | 21.52%
17 | CC(=O)N[C@H]1[C@H]([C@H](O)[C@H](O)CO)O[C@@](O[C@H]2CC[C@]3(C)[C@H]4CC=C5[C@@H]6CC(C)(C)CC[C@]6(C(=O)NCCCCCC(=O)O)CC[C@@]5(C)[C@]4(C)CC[C@H]3C2(C)C)(C(=O)O)C[C@@H]1O | – | 46% | – | -16.69%
18 | COC(=O)CCCCCNC(=O)[C@]12CCC(C)(C)C[C@H]1C1=CC[C@@H]3[C@@]4(C)CC[C@H](O[C@@H]5O[C@H](C(=O)OC)[C@@H](O)[C@H](O)[C@H]5O)C(C)(C)[C@@H]4CC[C@@]3(C)[C@]1(C)CC2 | – | 36.7% | – | 28.29%
19 | CN(CCOc1ccc(CC2SC(=O)NC2=O)cc1)c1ccccn1 (stereo not given) [ROSIGLITAZONE] | – | – | – | 100%
20 | CC(=O)N[C@H]1[C@H]([C@H](O)[C@H](O)CO)O[C@](O[C@H]2CC[C@]3(C)[C@H]4CC=C5[C@@H]6CC(C)(C)CC[C@]6(C(=O)NCCCCCC(=O)O)CC[C@@]5(C)[C@]4(C)CC[C@H]3C2(C)C)(C(=O)O)C[C@@H]1O | – | 69% | – | 10.31%
21 | COC(=O)CCCCCNC(=O)[C@]12CCC(C)(C)C[C@H]1C1=CC[C@@H]3[C@@]4(C)CC[C@H](O[C@H]5O[C@H](CO)[C@@H](O)[C@H](O)[C@@H]5O)C(C)(C)[C@@H]4CC[C@@]3(C)[C@]1(C)CC2 | – | 1.52% | – | –
22 | COC(=O)CCCCCNC(=O)[C@]12CCC(C)(C)C[C@H]1C1=CC[C@@H]3[C@@]4(C)CC[C@H](O[C@H]5O[C@H](C(=O)OC)[C@@H](O)[C@H](O)[C@@H]5O)C(C)(C)[C@@H]4CC[C@@]3(C)[C@]1(C)CC2 | 12.2 µM | 81.9% | – | 39.18%
23 | COC(=O)CCCCCNC(=O)[C@]12CCC(C)(C)C[C@H]1C1=CC[C@@H]3[C@@]4(C)CC[C@H](O[C@@H]5O[C@H](C(=O)O)[C@@H](O)[C@H](O)[C@H]5O)C(C)(C)[C@@H]4CC[C@@]3(C)[C@]1(C)CC2 | – | 11.8% | – | –
24 | CC1(C)CC[C@]2(C(=O)NCCCCCC(=O)O)CC[C@]3(C)C(=CC[C@@H]4[C@@]5(C)CC[C@H](O)C(C)(C)[C@@H]5CC[C@]43C)[C@@H]2C1 | – | 14.3% | – | –
25 | CC1(C)CC[C@@]23CC[C@]4(C)[C@@](OC2=O)([C@@H]3C1)[C@@H](O)C[C@@H]1[C@@]2(C)CC[C@H](O[C@H]3O[C@H](CO)[C@@H](O)[C@H](O)[C@@H]3O)C(C)(C)[C@@H]2CC[C@]14C | – | 2.9% | – | –
26 | COC(=O)CCCCCNC(=O)[C@]12CCC(C)(C)C[C@H]1C1=CC[C@@H]3[C@@]4(C)CC[C@H](O)C(C)(C)[C@@H]4CC[C@@]3(C)[C@]1(C)CC2 | – | 4.89% | – | –
27 | COC(=O)CCCCCNC(=O)[C@]12CCC(C)(C)C[C@H]1C1=CC[C@@H]3[C@@]4(C)CC[C@H](O[C@@H]5O[C@H](CO)[C@@H](O[C@@H]6O[C@H](CO)[C@H](O)[C@H](O)[C@H]6O)[C@H](O)[C@H]5O)C(C)(C)[C@@H]4CC[C@@]3(C)[C@]1(C)CC2 | – | 3.87% | – | –
28 | C[C@@H]1O[C@@H](O[C@H]2CC[C@]3(C)[C@H]4C[C@H](O)[C@]56OC(=O)[C@@]7(CCC(C)(C)C[C@H]75)CC[C@@]6(C)[C@]4(C)CC[C@H]3C2(C)C)[C@@H](O)[C@H](O)[C@@H]1O | – | -1.55% | – | –
